Laboratory results taken from ChEMBL document CHEMBL4229344 (Eur J Med Chem, 2018).

What was measured:
[1] = target: Cyclin-dependent kinase 4 (Homo sapiens) (UniProt P11802); test: Binding affinity to wild-type human full length CDK4 (M1 to E303 residues) expressed in mammalian expression system assessed as residual binding level at 1 uM by Kinomescan method relative to control
Summary of the method: (§1)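 Single-concentration (1 μM) competition-binding screen run by KINOMEscan against a panel of 468 purified kinases and mutants. The read-out is the relative binding activity of the test compound to each kinase.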

[2] = target: Platelet-derived growth factor receptor alpha (Homo sapiens, UniProt P16234); test: Inhibition of PDGF-induced PDGFRalpha autophosphorylation at Y1018 residue in human NCI-H1703 cells after 2 hrs in presence of PDGF-AA by Western blot analysis; assay type: cell-based
[3] = target: Cyclin-dependent kinase 9 (Homo sapiens) (UniProt P50750); test: Binding affinity to wild-type human full length CDK9 (M1 to F372 residues) expressed in bacterial expression system assessed as residual binding level at 1 uM by Kinomescan method relative to control; summary of the method: as §1
[4] = target: Mitogen-activated protein kinase 11 (Homo sapiens) (UniProt Q15759); test: Binding affinity to wild-type human full length p38-beta (M1 to Q364 residues) expressed in bacterial expression system assessed as residual binding level at 1 uM by Kinomescan method relative to control
Summary of the method: (§2)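 Single-concentration KINOMEscan (DiscoverX) binding screen at 1 μM against a panel of 468 purified kinases and mutants. The read-out is binding relative to control.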

[5] = target: Mitogen-activated protein kinase kinase kinase kinase 5 (Homo sapiens) (UniProt Q9Y4K4); test: Binding affinity to wild-type human partial length MAP4K5 (M1 to P297 residues) expressed in bacterial expression system assessed as residual binding level at 1 uM by Kinomescan method relative to control
[6] = target: Serine/threonine-protein kinase TAO2 (Homo sapiens) (UniProt Q9UL54); test: Binding affinity to wild-type human partial length TAOK2 (M1 to A320 residues) expressed in mammalian expression system assessed as residual binding level at 1 uM by Kinomescan method relative to control
[7] = target: Mitogen-activated protein kinase kinase kinase 3 (Homo sapiens) (UniProt Q99759); test: Binding affinity to wild-type human partial length MAP3K3 (E320 to Y626 residues) expressed in mammalian expression system assessed as residual binding level at 1 uM by Kinomescan method relative to control
[8] = target: Ribosomal protein S6 kinase beta-1 (Homo sapiens) (UniProt P23443); test: Binding affinity to wild-type human partial length S6K1 (M1 to S421 residues) expressed in mammalian expression system assessed as residual binding level at 1 uM by Kinomescan method relative to control
[9] = target: Interferon-induced, double-stranded RNA-activated protein kinase (Homo sapiens) (UniProt P19525); test: Binding affinity to wild-type human partial length PRKR (F247 to C551 residues) expressed in bacterial expression system assessed as residual binding level at 1 uM by Kinomescan method relative to control
[10] = target: Serine/threonine-protein kinase SIK1 (Homo sapiens) (UniProt P57059); test: Binding affinity to wild-type human partial length SIK (M1 to Y304 residues) expressed in bacterial expression system assessed as residual binding level at 1 uM by Kinomescan method relative to control
[11] = target: Cyclin-dependent kinase 11B (Homo sapiens) (UniProt P21127); test: Binding affinity to wild-type human partial length CDC2L1 (P353 to G692 residues) expressed in bacterial expression system assessed as residual binding level at 1 uM by Kinomescan method relative to control
Summary of the method: (§3)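 Kinome-wide competition binding screen against a panel of 468 purified kinases/mutants, with the test compound at a single concentration of 1 μM. Read-out is the relative binding activity of each kinase in the presence of compound.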

[12] = target: Megakaryocyte-associated tyrosine-protein kinase (Homo sapiens) (UniProt P42679); test: Binding affinity to wild-type human full length CTK (M43 to P508 residues) expressed in mammalian expression system assessed as residual binding level at 1 uM by Kinomescan method relative to control; summary of the method: as §1
[13] = target: Aurora kinase B (Homo sapiens) (UniProt Q96GD4); test: Binding affinity to wild-type human partial length AURKB (D25 to A303 residues) expressed in mammalian expression system assessed as residual binding level at 1 uM by Kinomescan method relative to control; summary of the method: as §2
[14] = target: Receptor tyrosine-protein kinase erbB-2 (Homo sapiens) (UniProt P04626); test: Binding affinity to wild-type human partial length ERBB2 (K646 to V1225 residues) expressed in mammalian expression system assessed as residual binding level at 1 uM by Kinomescan method relative to control
[15] = target: Dual specificity mitogen-activated protein kinase kinase 4 (Homo sapiens) (UniProt P45985); test: Binding affinity to wild-type human partial length MEK4 (S84 to D399 residues) expressed in mammalian expression system assessed as residual binding level at 1 uM by Kinomescan method relative to control
[16] = target: Tyrosine-protein kinase Fyn (Homo sapiens) (UniProt P06241); test: Binding affinity to wild-type human partial length FYN (T243 to L534 residues) expressed in bacterial expression system assessed as residual binding level at 1 uM by Kinomescan method relative to control; summary of the method: as §3
[17] = target: Mitotic checkpoint serine/threonine-protein kinase BUB1 (Homo sapiens) (UniProt O43683); test: Binding affinity to wild-type human partial length BUB1 (Q724 to K1085 residues) expressed in mammalian expression system assessed as residual binding level at 1 uM by Kinomescan method relative to control
[18] = tested on: Phosphatidylinositol 4,5-bisphosphate 3-kinase catalytic subunit alpha isoform (Homo sapiens), P42336 [I800L]; test: Binding affinity to human partial length PIK3CA I800L mutant (R108 to N1068 residues) expressed in mammalian expression system assessed as residual binding level at 1 uM by Kinomescan method relative to control
Summary of the method: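 Kinome-wide single-concentration binding screen (KINOMEscan) at 1 μM against a panel of 468 purified kinases and mutants. Read-out is relative binding of each kinase compared with control. Selectivity across the panel was summarised as an S(10) score.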

[19] = target: Vascular endothelial growth factor receptor 3 (Homo sapiens) (UniProt P35916); test: Binding affinity to wild-type human partial length FLT4 (E821 to E1196 residues) expressed in bacterial expression system assessed as residual binding level at 1 uM by Kinomescan method relative to control
[20] = target: NUAK family SNF1-like kinase 1 (Homo sapiens) (UniProt O60285); test: Binding affinity to wild-type human partial length ARK5 (E25 to I332 residues) expressed in bacterial expression system assessed as residual binding level at 1 uM by Kinomescan method relative to control; summary of the method: as §2
[21] = target: Cyclin-dependent kinase 2 homolog (Plasmodium falciparum (isolate 3D7)) (UniProt P61075); test: Binding affinity to wild-type Plasmodium falciparum 3D7 full length PK5 (M1 to N288 residues) expressed in mammalian expression system assessed as residual binding level at 1 uM by Kinomescan method relative to control; summary of the method: as §1
[22] = target: Fibroblast growth factor receptor 3 (Homo sapiens) (UniProt P22607); test: Binding affinity to wild-type human partial length FGFR3 (R442 to S771 residues) expressed in bacterial expression system assessed as residual binding level at 1 uM by Kinomescan method relative to control

Chain of Cyclin-dependent kinase 9 (Homo sapiens) (P50750 whole entry, the tested form may be a part): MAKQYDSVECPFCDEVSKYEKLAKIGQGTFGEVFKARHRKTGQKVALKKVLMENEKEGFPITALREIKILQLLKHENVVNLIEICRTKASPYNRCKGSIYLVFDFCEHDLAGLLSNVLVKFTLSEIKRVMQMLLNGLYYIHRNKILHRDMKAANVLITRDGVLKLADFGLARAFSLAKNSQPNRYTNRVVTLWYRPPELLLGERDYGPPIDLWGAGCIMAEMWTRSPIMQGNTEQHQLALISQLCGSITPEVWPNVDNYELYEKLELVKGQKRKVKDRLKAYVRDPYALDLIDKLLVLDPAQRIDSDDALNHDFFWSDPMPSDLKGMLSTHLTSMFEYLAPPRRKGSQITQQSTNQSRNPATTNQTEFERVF
Chain of Cyclin-dependent kinase 4 (Homo sapiens) (P11802 whole entry, the tested form may be a part): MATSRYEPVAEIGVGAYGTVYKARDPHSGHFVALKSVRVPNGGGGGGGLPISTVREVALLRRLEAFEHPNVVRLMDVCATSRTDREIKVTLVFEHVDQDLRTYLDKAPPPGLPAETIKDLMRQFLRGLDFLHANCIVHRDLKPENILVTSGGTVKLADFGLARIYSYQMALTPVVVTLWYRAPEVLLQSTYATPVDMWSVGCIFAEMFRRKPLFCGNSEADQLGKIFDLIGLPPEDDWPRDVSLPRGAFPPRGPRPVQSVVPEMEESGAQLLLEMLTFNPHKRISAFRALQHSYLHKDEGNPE
Chain of Mitogen-activated protein kinase kinase kinase 3 (Homo sapiens) (Q99759 whole entry, the tested form may be a part): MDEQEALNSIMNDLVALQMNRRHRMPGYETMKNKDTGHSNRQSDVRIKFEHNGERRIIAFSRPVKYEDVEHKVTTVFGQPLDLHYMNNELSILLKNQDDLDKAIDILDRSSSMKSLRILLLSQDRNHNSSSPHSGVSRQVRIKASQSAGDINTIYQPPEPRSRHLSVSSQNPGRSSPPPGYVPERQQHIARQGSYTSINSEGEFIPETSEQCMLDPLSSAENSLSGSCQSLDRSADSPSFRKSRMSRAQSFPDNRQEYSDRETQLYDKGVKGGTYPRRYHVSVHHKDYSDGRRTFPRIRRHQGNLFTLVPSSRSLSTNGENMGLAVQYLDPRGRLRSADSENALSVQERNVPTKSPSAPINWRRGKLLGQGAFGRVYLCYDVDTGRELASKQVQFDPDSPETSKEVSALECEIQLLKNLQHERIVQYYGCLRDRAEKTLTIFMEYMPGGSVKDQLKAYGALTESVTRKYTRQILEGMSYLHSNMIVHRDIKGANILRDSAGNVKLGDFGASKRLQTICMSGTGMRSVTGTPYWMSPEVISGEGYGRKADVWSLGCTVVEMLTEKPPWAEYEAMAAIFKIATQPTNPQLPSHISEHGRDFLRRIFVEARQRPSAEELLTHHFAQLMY
Chain of Receptor tyrosine-protein kinase erbB-2 (Homo sapiens) (P04626 whole entry, the tested form may be a part): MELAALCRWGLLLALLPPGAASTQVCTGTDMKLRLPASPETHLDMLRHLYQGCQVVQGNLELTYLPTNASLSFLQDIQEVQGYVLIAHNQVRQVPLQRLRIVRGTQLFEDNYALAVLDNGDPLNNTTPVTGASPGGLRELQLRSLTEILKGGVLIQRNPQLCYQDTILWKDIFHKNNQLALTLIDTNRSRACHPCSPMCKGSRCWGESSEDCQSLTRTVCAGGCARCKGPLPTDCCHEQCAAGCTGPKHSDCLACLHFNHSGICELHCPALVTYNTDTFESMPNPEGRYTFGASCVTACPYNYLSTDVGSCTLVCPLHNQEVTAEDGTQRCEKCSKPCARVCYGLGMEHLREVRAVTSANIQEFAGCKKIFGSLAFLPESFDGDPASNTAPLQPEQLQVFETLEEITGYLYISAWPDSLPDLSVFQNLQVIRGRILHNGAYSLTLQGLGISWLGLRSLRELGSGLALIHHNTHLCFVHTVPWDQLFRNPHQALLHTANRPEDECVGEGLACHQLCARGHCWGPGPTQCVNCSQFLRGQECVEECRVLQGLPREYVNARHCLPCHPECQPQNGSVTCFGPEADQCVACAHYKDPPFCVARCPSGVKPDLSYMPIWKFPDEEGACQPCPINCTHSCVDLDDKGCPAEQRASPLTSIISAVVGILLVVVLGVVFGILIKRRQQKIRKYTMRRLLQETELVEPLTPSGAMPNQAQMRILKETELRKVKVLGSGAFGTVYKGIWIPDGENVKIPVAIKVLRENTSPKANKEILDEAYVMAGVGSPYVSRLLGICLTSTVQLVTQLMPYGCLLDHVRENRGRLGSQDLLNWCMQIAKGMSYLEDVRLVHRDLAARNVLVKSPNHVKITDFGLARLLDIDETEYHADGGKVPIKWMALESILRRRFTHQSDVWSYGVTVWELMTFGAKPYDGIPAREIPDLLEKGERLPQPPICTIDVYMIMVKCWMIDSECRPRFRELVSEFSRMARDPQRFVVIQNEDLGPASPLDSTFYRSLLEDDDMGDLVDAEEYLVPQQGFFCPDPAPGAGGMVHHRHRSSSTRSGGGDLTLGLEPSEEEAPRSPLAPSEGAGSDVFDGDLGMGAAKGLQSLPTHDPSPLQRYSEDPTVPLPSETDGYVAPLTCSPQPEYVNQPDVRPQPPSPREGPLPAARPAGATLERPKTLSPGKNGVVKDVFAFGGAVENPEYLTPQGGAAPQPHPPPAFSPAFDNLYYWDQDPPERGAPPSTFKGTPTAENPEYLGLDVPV
Chain of Ribosomal protein S6 kinase beta-1 (Homo sapiens) (P23443 whole entry, looked up, the tested form may be a part): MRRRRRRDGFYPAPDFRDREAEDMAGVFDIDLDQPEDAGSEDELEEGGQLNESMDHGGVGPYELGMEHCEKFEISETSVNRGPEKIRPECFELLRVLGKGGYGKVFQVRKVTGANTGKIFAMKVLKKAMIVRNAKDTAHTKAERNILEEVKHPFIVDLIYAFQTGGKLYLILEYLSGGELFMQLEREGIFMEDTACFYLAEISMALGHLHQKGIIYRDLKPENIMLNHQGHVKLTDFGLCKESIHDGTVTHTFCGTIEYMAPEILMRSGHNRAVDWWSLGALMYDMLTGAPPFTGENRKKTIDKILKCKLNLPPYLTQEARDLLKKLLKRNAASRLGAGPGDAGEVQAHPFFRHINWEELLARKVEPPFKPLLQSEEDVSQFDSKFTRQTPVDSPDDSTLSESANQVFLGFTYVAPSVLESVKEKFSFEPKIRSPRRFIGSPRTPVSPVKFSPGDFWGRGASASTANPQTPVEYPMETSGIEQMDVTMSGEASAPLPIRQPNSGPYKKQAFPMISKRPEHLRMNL
Chain of Mitogen-activated protein kinase kinase kinase kinase 5 (Homo sapiens) (Q9Y4K4 whole entry, looked up, the tested form may be a part): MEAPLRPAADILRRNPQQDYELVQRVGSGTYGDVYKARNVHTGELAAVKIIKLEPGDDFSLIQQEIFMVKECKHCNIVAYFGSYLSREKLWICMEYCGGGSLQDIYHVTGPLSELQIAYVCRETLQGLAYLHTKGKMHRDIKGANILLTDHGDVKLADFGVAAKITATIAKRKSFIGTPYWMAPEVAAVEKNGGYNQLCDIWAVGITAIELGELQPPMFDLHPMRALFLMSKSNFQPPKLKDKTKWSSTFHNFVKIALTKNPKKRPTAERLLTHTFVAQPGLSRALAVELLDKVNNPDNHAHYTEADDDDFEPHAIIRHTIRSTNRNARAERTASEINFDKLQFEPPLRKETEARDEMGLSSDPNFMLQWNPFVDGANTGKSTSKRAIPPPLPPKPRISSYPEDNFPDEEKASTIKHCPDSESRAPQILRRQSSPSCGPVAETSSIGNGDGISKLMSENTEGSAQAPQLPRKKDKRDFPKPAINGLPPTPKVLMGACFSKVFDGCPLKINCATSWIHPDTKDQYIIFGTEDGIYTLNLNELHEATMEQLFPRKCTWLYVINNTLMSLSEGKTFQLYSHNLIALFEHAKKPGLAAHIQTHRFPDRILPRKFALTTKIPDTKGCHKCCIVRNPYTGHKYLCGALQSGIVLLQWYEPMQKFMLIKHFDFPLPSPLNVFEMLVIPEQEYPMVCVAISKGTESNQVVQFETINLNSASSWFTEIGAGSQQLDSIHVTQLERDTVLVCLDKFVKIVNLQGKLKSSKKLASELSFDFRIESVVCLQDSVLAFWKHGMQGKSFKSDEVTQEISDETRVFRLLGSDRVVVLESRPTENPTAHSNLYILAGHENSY
Chain of Interferon-induced, double-stranded RNA-activated protein kinase (Homo sapiens) (P19525 whole entry, the tested form may be a part): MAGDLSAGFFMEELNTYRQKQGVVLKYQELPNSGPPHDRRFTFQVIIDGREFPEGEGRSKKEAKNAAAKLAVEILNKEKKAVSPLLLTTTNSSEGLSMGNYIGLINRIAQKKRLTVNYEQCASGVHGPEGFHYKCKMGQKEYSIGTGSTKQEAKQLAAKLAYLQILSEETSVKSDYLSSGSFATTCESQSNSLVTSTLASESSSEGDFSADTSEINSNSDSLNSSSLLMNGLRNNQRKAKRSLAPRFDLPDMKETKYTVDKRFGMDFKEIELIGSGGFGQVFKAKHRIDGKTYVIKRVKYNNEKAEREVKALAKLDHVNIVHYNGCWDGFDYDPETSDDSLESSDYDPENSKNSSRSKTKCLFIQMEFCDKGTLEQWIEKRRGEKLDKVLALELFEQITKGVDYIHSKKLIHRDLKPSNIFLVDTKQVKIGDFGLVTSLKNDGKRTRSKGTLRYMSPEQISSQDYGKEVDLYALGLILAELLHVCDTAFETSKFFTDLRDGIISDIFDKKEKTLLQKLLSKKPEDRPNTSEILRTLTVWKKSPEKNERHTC
Chain of Aurora kinase B (Homo sapiens) (Q96GD4 whole entry, the tested form may be a part): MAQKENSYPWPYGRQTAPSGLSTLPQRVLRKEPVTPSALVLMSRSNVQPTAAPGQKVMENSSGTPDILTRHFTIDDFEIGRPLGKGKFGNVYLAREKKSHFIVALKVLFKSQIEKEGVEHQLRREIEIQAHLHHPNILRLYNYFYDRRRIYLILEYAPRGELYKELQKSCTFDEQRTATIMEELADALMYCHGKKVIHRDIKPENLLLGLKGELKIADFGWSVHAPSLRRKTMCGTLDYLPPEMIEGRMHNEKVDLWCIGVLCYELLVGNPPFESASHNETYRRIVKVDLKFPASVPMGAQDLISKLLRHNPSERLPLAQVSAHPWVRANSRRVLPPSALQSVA

For `Cc1ccc(NC(=O)c2ccc(CN(CCN(C)C)C(=O)c3cccnc3)cc2)cc1Nc1nccc(-c2cccnc2)n1`, the Activity [1] was 100%, the inhibition [2] was “Dose-dependent effect” and the Activity [3] was 100%. It also gave an Activity [4] of 100%, an Activity [5] of 97% and an Activity [6] of 77%. For the same compound, the Activity [7] was 86%, the Activity [8] was 100% and the Activity [9] was 100%. It also gave an Activity [10] of 100%, an Activity [11] of 91% and an Activity [12] of 90%. It also gave an Activity [13] of 93%, an Activity [14] of 85% and an Activity [15] of 100%. The Activity [16] was 80%, the Activity [17] was 100% and the Activity [18] was 79%. It also gave an Activity [19] of 100%, an Activity [20] of 93% and an Activity [21] of 100%. It also gave an Activity [22] of 100%.
